The nature of this series: Toxicity liver stage against HepG2, at 10uM. It counts as cell-based. On the set-up: test concentration 10 uM, cell line HepG2-A16-CD81EGFP. The note with it: human, HepG2-A16-CD81EGFP cells; read-out: INHIBITION
Summed up:
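Uninfected HepG2-A16-CD81EGFP cells, 3 × 10^3 per well, 1536-well, plated on prespotted compound at 10 μM final, parasite-free screening media added to match infected plates; puromycin 10 μM positive, DMSO 0.5% negative; run in parallel with 48 h PbLuc assay at 37 °C, 5% CO2; viability by CellTiter-Glo luminescence, normalized to controls.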
Take `CC(Sc1nc(N)cc(N)n1)c1nc(C(C)(C)C)no1` (configuration not stated): the cytotoxicity at 10 µM was -5.27%. The value for `O=C(NC[C@H]1CCCC[C@H]1O)c1ccc2nc(-c3ccco3)[nH]c2c1` was -5.78%; that for `O=C(c1ccc[nH]1)N1CCOC2(COCCN(c3cncnc3)C2)C1` (configuration not stated) was 7.7%. As for `Cn1cc(CN2CCC3(CCCN(C(=O)c4cscn4)C3)C2)cn1` (configuration not stated), the cytotoxicity at 10 µM amounted to 1.71%. With `COCCN1C(=O)CCC12CCCN(c1ncc(F)cn1)CC2` (configuration not stated) the figure was -8.92%. The value for `CCOC(=O)CCNC(=O)N1CCN(c2nc3ccccc3n2C)CC1` was 4.88%; that for `O=C(NCc1ccccn1)c1nnn(-c2ccc(Br)cc2)n1` was 1.47%; that for `Cc1ncsc1CN1C[C@@H]2COC[C@]2(COc2ccc(C#N)cn2)C1` was -25.6%. The value for `O=C(Nc1cc(-c2ccncc2)no1)C1CCCCC1` was -5.37%. Take `O=C(Cn1cc(I)cn1)N1CCc2ccccc2C1`: the cytotoxicity at 10 µM was determined as 11.2%. With `COc1ccccc1N1CC(NC(=O)Cn2cc(C)nn2)CC1=O` (configuration not stated) the figure was 11.6%; with `CS(=O)(=O)c1cn[nH]c1C1CCCCN1C(=O)c1ccsc1` (configuration not stated), -18.6%; with `COCCN1CCC(c2cncc(N(C)C)n2)CC1`, -25.5%. On to `O=C(CN1CCS(=O)(=O)CC1)Nc1ccc(N2CCCC2)nc1`, for which the cytotoxicity at 10 µM was 10.3%. With `O=S(=O)(Cc1cc(-c2ccccc2)no1)CC1CCCO1` (configuration not stated) the figure was 4.7%. Turning to `CC(C)c1nnc2n1CCN(Cc1cccc3c1OCCO3)C2`, the cytotoxicity at 10 µM was -1.26%.

Regarding `O=C(Nc1ccc(-c2csnn2)cc1)N1CC[C@H](O)C1`, the cytotoxicity at 10 µM was -4.62%.

Turning to `CC(C)c1nnc(CN2CC(n3cccn3)Cc3ccccc32)o1` (configuration not stated), the cytotoxicity at 10 µM was -146%. With `Cc1cnn(CCNc2cnc3ccccc3n2)c1` the figure was 11.4%. With `O=C(Nc1cnn(-c2ccccc2Cl)c1)NC1CCC(O)CC1` (configuration not stated) the figure was -2.49%.

With `Cc1oc(C(=O)Nc2cccc(Cl)c2C)cc1S(N)(=O)=O`, the cytotoxicity at 10 µM came out at 7.46%.

With `CC(O)CN1CCN(Cc2coc(-c3ccccc3Cl)n2)CC1` (configuration not stated), the cytotoxicity at 10 µM was -4.73%.

For `CCCNC(=O)CNC(=O)CC1CCCc2cc(OC)ccc21` (configuration not stated), the cytotoxicity at 10 µM was -4.52%. The value for `Cc1nc(C)c(C(=O)N2CCc3c(Cl)cccc32)o1` was -1.55%. With `CN(Cc1cc(Br)cn1C)C(=O)c1cscn1` the figure was -0.37%; with `CCc1ncncc1C(=O)NCCNS(=O)(=O)c1ccc(C)cc1`, -5.95%. The value for `Cc1ccccc1CN(Cc1ccccn1)C(=O)CN(C)C(C)C` was -0.675%; that for `Cc1c(C(=O)NC2=NCCS2)cnn1-c1ccc(Cl)cc1` was 1.51%; that for `O=C(CCc1cccs1)NCC1CCCN1c1cccnn1` (configuration not stated) was -1.9%. For `COc1ccc(C(=O)NCCNC(=O)c2cncnc2C)cc1`, the cytotoxicity at 10 µM worked out at 7.98%. As for `CCNS(=O)(=O)C1CCN(C(=O)c2c(F)cc(F)cc2F)C1` (configuration not stated), the cytotoxicity at 10 µM was found to be 7.43%.

Regarding `CC(C)NC(=O)NCc1ccnc(N(C)C)n1`, the cytotoxicity at 10 µM was -3.63%. The value for `N#Cc1ccc(CNC(=O)C2=NN(c3ccccc3)C(=O)CN2)cc1` was -1.8%; that for `c1cnn(CC2CN(Cc3csc(-c4ccsc4)n3)CCO2)c1` (configuration not stated) was 3.23%.

For the compound `Cc1ccc(-c2nnc(CN3CCNC(=O)C3)o2)cc1`, the cytotoxicity at 10 µM was -1.26%. With `CC(Cn1cccn1)NC(=O)Nc1cccnc1` (configuration not stated) the figure was -2.9%; with `Cn1ccnc1-c1cccc(NC(=O)NCCCN2CCOCC2)c1`, -5.01%. For the compound `Cc1ccc(NC(=O)N(CCO)Cc2ccsc2)cc1`, the cytotoxicity at 10 µM was determined as 3.58%. The value for `O=C(CCNS(=O)(=O)c1ccccc1)N1CCOC(c2ccccc2)C1` (configuration not stated) was 6.6%. The value for `COc1ccc2cccc(CC(=O)NCc3nccc(N)n3)c2c1` was 0.684%. With `CC(C)Cn1cnnc1C1CCCN1C(=O)c1cc2ccccn2c1` (configuration not stated) the figure was -0.384%; with `Cc1ccc(N2CCCC(N(C)c3ncnc4c3CCC4)C2)nn1` (configuration not stated), 6.86%.

As to `CCS(=O)(=O)N(C)C1CCN(Cn2ccc(-c3ccc(F)cc3)n2)CC1`, the cytotoxicity at 10 µM was 1.95%. The value for `Cc1nc(CNC(=O)Nc2ccc(N(C)C)nc2)sc1C` was -0.222%; that for `Cc1cc(C)n(C2CN(Cc3ccccn3)C2)n1` was -3.67%. With `CN(C)C(=O)C1CSCN1C(=O)CCc1ccco1` (configuration not stated) the figure was -6.53%; with `C=C(C)COCCNC(=O)N1CCc2c(cccc2OC)C1`, 3.55%. Take `CC(C)c1nc(CNc2ccc(CNS(C)(=O)=O)cc2)cs1`: the cytotoxicity at 10 µM worked out at 3.82%. For the compound `COc1ccnc(N2CCN(C(=O)c3cnn(C)c3C3CC3)CC2)n1`, the cytotoxicity at 10 µM is -2.88%. For `Cc1ccc(C(=O)NCC2(O)CCOCC2)cc1Br`, the cytotoxicity at 10 µM is -1.3%.

Consider `Cn1ccc(NC(=O)Cc2cccc(F)c2)n1`, for which the cytotoxicity at 10 µM was 1.44%. Consider `Cc1csc2c(=O)n(CCN3CCNCC3)cnc12`, for which the cytotoxicity at 10 µM was -3.5%. With `COc1cc(F)ccc1C(C(=O)O)N(C)Cc1ccon1` (configuration not stated) the figure was -5.31%; with `Cc1nc(CNC(=O)CC2C(=O)NCCN2Cc2ccccc2C)n[nH]1` (configuration not stated), -7.21%; with `CC1(C)OC(=O)N(CC(=O)N2CCC(c3ccccc3Cl)C2)C1=O` (configuration not stated), -21.4%.

For the compound `CO[C@H]1CN(Cc2c(C)ccc3ncccc23)CC[C@H]1N`, the cytotoxicity at 10 µM is -146%. With `O=C(CCN1CCCCC1)N1CCC(Cc2ccc(CO)cc2)C1` (configuration not stated) the figure was -7.33%; with `Cc1cc(CC(=O)N2CCN(C)[C@@H]3CS(=O)(=O)C[C@@H]32)ccc1F`, -3.89%; with `Cc1nc(O)cc(CN2C[C@H](NC(=O)C3CCCC3)[C@@H](C3CC3)C2)n1`, -4.7%. With `O=C(CN1CCCC1c1nc(-c2ccccn2)no1)N1CCNCC1` (configuration not stated) the figure was 9.28%. With `COc1ccc(Cl)cc1C(C(=O)O)N(C)Cc1ccon1` (configuration not stated) the figure was -5.92%; with `CC(C)C1CN(c2ncccc2Cl)CCC(=O)N1Cc1ccc(F)cc1` (configuration not stated), 2.41%; with `CCn1ccnc1CNc1nccc(-c2cn(C)nc2C)n1`, -4.6%. As for `CC(C)CN1CC(C(=O)N(C)CCc2cn[nH]c2)CC1=O` (configuration not stated), the cytotoxicity at 10 µM was -4.1%.

For the compound `Cn1cc(C(=O)N2CCCN(C3Cc4ccccc4C3)CC2)cn1`, the cytotoxicity at 10 µM is -3.68%. With `CNC(=O)[C@@H]1C[C@H](N)CN1Cc1cc2cc(OC)ccc2nc1O` the figure was -6.69%; with `CN1CCCC(c2nc3c([nH]2)CC(C)(C)CNC3=O)C1` (configuration not stated), 9.01%. With `Cc1csc(S(=O)(=O)N2CCN(C)C3(CCC(=O)N(C)CC3)C2)c1` (configuration not stated) the figure was 1.67%; with `CCCn1ncc(C(=O)NCCc2[nH]nc3c2CCCC3)c1C`, -6.63%. With `Cc1[nH]c(=O)[nH]c(=O)c1CC(=O)N1CCCN(CC2CC2)C(C(C)C)C1` (configuration not stated) the figure was -160%; with `CCn1c(N)nc2cc(C(=O)N3CCCOCC3)cnc21`, -8.24%. On to `CCNC(=O)[C@@H]1C[C@H](N)CN1c1cc(CC)nc(N(C)C)n1`, for which the cytotoxicity at 10 µM is -3.08%. `Cc1cnc(C(=O)N2CCCC(Cn3cc(C4CC4)nn3)C2)cn1` (configuration not stated): the cytotoxicity at 10 µM was -1.15%.

As for `c1ccc(CCN2CCOC(CNc3cccnn3)C2)nc1` (configuration not stated), the cytotoxicity at 10 µM is -1.56%. With `COCCN1CCN(CCS(C)(=O)=O)CC1C` (configuration not stated) the figure was -1.22%. The value for `NC(=O)C1CN(C(=O)Nc2ccccc2Oc2ccccc2Cl)CCO1` (configuration not stated) was -10.5%; that for `Cc1noc(C2CCCN(C(=O)c3ccc(N(C)C)nc3)C2)n1` (configuration not stated) was -4.69%; that for `CCn1cc(CN2CCCN(C(=O)c3cccc(C#N)c3)CC2)cn1` was 0.893%. The value for `CCOc1ncccc1CNC(=O)NCC(O)c1ccccc1OC` (configuration not stated) was -6.85%; that for `Cc1nn(C)c(C)c1C1CCCN1C(=O)c1ccc(N(C)C)nn1` (configuration not stated) was -10.6%; that for `NC(=O)C1CCN(C(=O)NCCOc2ccc3c(c2)OCO3)C1` (configuration not stated) was -13.3%. Regarding `O=C(c1cn(-c2ccccc2)nn1)N1CCCC(n2cccn2)C1` (configuration not stated), the cytotoxicity at 10 µM was -7.85%. For the compound `CCn1c(C)nnc1CN(C)C1CCN(CCCSC)C1` (configuration not stated), the cytotoxicity at 10 µM was -6.21%.

With `Cc1cc(CN(C)C2CCCN(Cc3noc(C)n3)C2)on1` (configuration not stated), the cytotoxicity at 10 µM was -5.85%. With `Cc1csc(CNC(=O)Cc2ccc3c(c2)OCCO3)n1` the figure was -1.3%; with `CCn1cnnc1C1CCCN(C(=O)COc2ccc(Cl)cc2)C1` (configuration not stated), -5.26%.

Regarding `Cn1cc(N2C[C@@H]3CN(Cc4ccoc4)C[C@@H]3C2=O)cn1`, the cytotoxicity at 10 µM was -2.93%.

Turning to `COc1ccc2c(c1)C1(CCN(Cc3ccccn3)CC1)N(C)CC2`, the cytotoxicity at 10 µM was -150%. Consider `Cc1nn(C)c(N(C)C)c1CNCc1cccc(CN(C)C)c1`, for which the cytotoxicity at 10 µM was -3.01%. With `O=C(c1ccco1)N1CCCC12CCN(c1ncccn1)CC2` the figure was 3.23%; with `CN1CCS(=O)(=O)[C@@H]2CCN(C(=O)c3ccccc3)CC[C@@H]21`, -127%. Consider `CCO[C@H]1CO[C@@]2(CCCN(Cc3scnc3C)C2)C1`, for which the cytotoxicity at 10 µM was -137%.

As to `O=C(NC[C@H]1OC[C@@H]2CN(Cc3ccco3)CC[C@@H]21)c1cscn1`, the cytotoxicity at 10 µM is -145%. With `Cc1noc(C)c1CN(C)CC(=O)Nc1ccnn1C(C)C1CC1` (configuration not stated) the figure was -2.82%. Regarding `CSCC(=O)N1C[C@@H]2CC[C@H]1CN(C1Cc3ccccc3C1)C2`, the cytotoxicity at 10 µM was -6.08%. Consider `O=C(c1ccncc1)N1C[C@H]2CC[C@@H](C1)N(S(=O)(=O)c1cccnc1)C2`, for which the cytotoxicity at 10 µM was -3.51%. The value for `O=C(c1cnccn1)N1C[C@H]2CC[C@@H](C1)N(C(=O)CCc1ccsc1)C2` was 3.24%.
